Screening data from PubChem.
CHO parental Ca – counter-screen: ATP calcium response change in parental CHO cells; hit rate 0.63% among 330,000; parental CHO-K1, ATP-induced calcium, Fluo-8 fluorescence; AID 463079; inhibition, % at 5.6 µM;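 active means inhibition above that plate's mean sample inhibition plus 3 SD, cut at about 26% in these data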;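 further: 0% = ATP-challenged DMSO wells and 100% = DMSO wells without ATP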
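Assay system – parental CHO cells · Reagent – ATP stimulus · Detection – intracellular calcium via Fluo-8 no-wash fluorescent dye · Evaluation – percent inhibition of ATP-evoked calcium rise, normalized to controls · Controls – ATP wells versus no-ATP DMSO wells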
GalR3 antagonist – blocks the human galanin receptor 3 | hit rate 0.44% among 360,000 | O60755 | HEK293 GalR3-CNG cAMP membrane potential fluorescence; galR3 body fused to GalR1 C-terminus | AID 651719 | inhibition, % at 3 µM;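 active means inhibition above the screen-wide average plus 3 SD, cut at about 13% in these data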;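 further: forskolin and galanin both at EC90 stimulate the cells; cAMP rise reported by CNG channel membrane potential dye signal; 0% = forskolin plus galanin with DMSO and 100% = forskolin alone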
TAAR1 antag – human TAAR1 antagonism. inhibition, % at 3 µM. CHO RD-HGA16 TAAR1, Fluo-8 calcium fluorescence, antagonist. Q96RJ0. hit rate 1.5% among 360,000;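 active means inhibition above a per-plate cutoff, the mean inhibition of test compounds on that plate plus 3 SD, cut at about 49% in these data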;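 further: 0% = DMSO plus EC80 beta-PEA response and 100% = DMSO alone without agonist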
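System: RD-HGA16 CHO cells with stable hTAAR1 and Gα16 | Probe or stimulus: EC80 β-phenethylamine stimulus | Dosing: 3 µM, single point | Times: Dye loading 75 min at 37 °C, then 30 min room temperature | Measured by: Fluo-8 calcium-sensitive fluorescence | Read-out basis: % inhibition of agonist calcium response | Replicates: n of 1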
TAAR1 ag – agonists of human TAAR1. Q96RJ0. hit rate 0.99% among 360,000. CHO RD-HGA16 TAAR1, Fluo-8 calcium fluorescence; vehicle wells 0%, saturating PEA agonist 100%. AID 624467. activation, % at 3 µM;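 active means activation above the mean activation of all test compounds in the run plus 3 SD, cut at about 38% in these data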
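Repeats: no replicates (n 1) | Material: CHO-derived RD-HGA16 cells with stable Gα16 and human TAAR1 | Technique: Kinetic Fluo-8 calcium fluorescence | Schedule: 17-24 h seeding, 75 min 37 °C dye, 30 min RT | Evaluation: % activation from peak over basal fluorescence ratio, DMSO-to-PEA scaled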
OX1R antag-1 – antagonists of human orexin 1 receptor (OX1R); inhibition, % at 6.6 µM; hit rate 1.8% among 330,000; OX1R-expressing cells, FRET antagonist read-out; in the data active means inhibition mostly above about 38%, no sharp cut-off; inactive means mostly below about 40%;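 further: 0% = agonist challenge alone and 100% = reference antagonist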
Target sequence (O43613 whole entry, looked up): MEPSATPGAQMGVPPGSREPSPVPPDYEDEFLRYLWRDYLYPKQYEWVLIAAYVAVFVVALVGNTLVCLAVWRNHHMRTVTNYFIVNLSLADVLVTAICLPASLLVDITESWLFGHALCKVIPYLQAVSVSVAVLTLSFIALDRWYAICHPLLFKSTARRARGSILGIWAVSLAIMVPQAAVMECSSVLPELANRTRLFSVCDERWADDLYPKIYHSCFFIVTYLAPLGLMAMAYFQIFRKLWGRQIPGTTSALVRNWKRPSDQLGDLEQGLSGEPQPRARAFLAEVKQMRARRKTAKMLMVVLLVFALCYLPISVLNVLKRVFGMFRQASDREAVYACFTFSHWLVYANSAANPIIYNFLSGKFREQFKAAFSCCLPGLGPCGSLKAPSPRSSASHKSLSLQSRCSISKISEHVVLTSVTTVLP
OX1R antag-2 – human HCRTR1 antagonism; hit rate 0.43% among 330,000; CHO/OX1R cells, Fluo-8 calcium fluorescence, orexin A; inhibition, % at 5 µM; O43613;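 active means inhibition above its plate's threshold, mean inhibition of all tested compounds on the plate plus 3 SD, cut at about 37% in these data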;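 further: 0% = orexin A challenge wells and 100% = SB-334867-A antagonist wells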
* = called active by the depositor. Shown are actives, neighbours in structure and some others; about 4.3% of the full set was active somewhere.

What do the screens show for `C=CCn1c(NC(=O)c2ccccc2Cl)c(C#N)c2nc3ccccc3nc21`?
CHO parental Ca: 8; GalR3 antagonist: -4; TAAR1 antag: 18; TAAR1 ag: 16; OX1R antag-1: 69*; OX1R antag-2: -3

Results for O=C(Nc1ccccc1NS(=O)(=O)c1ccc(F)cc1)C1CCCC1 ?
CHO parental Ca: -16; GalR3 antagonist: 9; TAAR1 antag: -24; TAAR1 ag: 1; OX1R antag-1: 63*; OX1R antag-2: 2

How did COc1cc(/C=C2\CC/C(=C\c3cc(OC)c(O)c(OC)c3)C2=O)cc(OC)c1O do in these assays?
CHO parental Ca: -21; GalR3 antagonist: 0; TAAR1 antag: 14; TAAR1 ag: 3; OX1R antag-1: 90*; OX1R antag-2: 13

How did C=CCn1c(C)c(/C=C/c2cc[n+](C)cc2)c2ccccc21 do in these assays?
CHO parental Ca: 16; GalR3 antagonist: 8; TAAR1 antag: -18; TAAR1 ag: 9; OX1R antag-1: 48*; OX1R antag-2: 1

Results for O=C(Nn1c(O)c(C=C2N=c3ccccc3=N2)sc1=S)c1ccc(Cl)cc1 ?
CHO parental Ca: -8; GalR3 antagonist: -5; TAAR1 antag: 13; TAAR1 ag: 12; OX1R antag-1: 8; OX1R antag-2: -9

Results for CCOC(=O)c1ccc(NC(=O)c2nc[nH]c2C(=O)N(C)CCO)cc1 ?
GalR3 antagonist: -1; TAAR1 antag: 17; TAAR1 ag: 1

What do the screens show for `COCc1cc(=O)[nH]c2cc(NC(=O)C(C)(C)CCl)c(C)cc12`?
CHO parental Ca: -8; GalR3 antagonist: -2; TAAR1 antag: -1; TAAR1 ag: 1; OX1R antag-1: 14; OX1R antag-2: -19

What do the screens show for `CCOc1ccc(OCCC(=O)OCC(=O)Nc2ccc3c(c2)OCCO3)cc1`?
CHO parental Ca: -9; GalR3 antagonist: -2; TAAR1 antag: -50; TAAR1 ag: 2; OX1R antag-1: 5; OX1R antag-2: -13

How did COc1ccc2nc3n(c(=O)c2c1)-c1ccccc1C(=O)NC3Cc1ccccc1 (stereo not drawn) do in these assays?
CHO parental Ca: -6; GalR3 antagonist: 5; TAAR1 antag: -10; TAAR1 ag: 16; OX1R antag-1: 3; OX1R antag-2: -25

How did O=C(NN=C1CCCCCCC1)c1ccccn1 do in these assays?
CHO parental Ca: -4; GalR3 antagonist: -3; TAAR1 antag: 6; TAAR1 ag: 5; OX1R antag-1: 3; OX1R antag-2: -16

What do the screens show for `Cc1cc(NC(=O)/C=C/c2ccccc2Cl)no1`?
CHO parental Ca: 8; GalR3 antagonist: -3; TAAR1 antag: -11; TAAR1 ag: 1; OX1R antag-1: 7; OX1R antag-2: 0

What do the screens show for `COc1cc2sc3cc(NCCCN4CCOCC4)ccc3c(=O)c2cc1OC`?
CHO parental Ca: -15; GalR3 antagonist: -4; TAAR1 antag: 12; TAAR1 ag: 1; OX1R antag-1: 63*; OX1R antag-2: -2

Results for O=C(Cn1ncn2nc(-c3ccccc3)cc2c1=O)NCc1ccccn1 ?
CHO parental Ca: -3; GalR3 antagonist: -5; TAAR1 antag: -7; TAAR1 ag: 1; OX1R antag-1: 14; OX1R antag-2: -18

What do the screens show for `O=C(OCC(=O)N1CCOCC1)c1cc(=O)[nH]c2ccccc12`?
CHO parental Ca: -11; GalR3 antagonist: -3; TAAR1 antag: -6; TAAR1 ag: 1; OX1R antag-1: 35*; OX1R antag-2: -13

How did CN(CC(=O)Nc1cccc(F)c1)CC(=O)Nc1cccc2ccccc12 do in these assays?
CHO parental Ca: -14; GalR3 antagonist: -6; TAAR1 antag: 59*; TAAR1 ag: 46*; OX1R antag-1: 11; OX1R antag-2: 1

What do the screens show for `CCOC(=O)c1ccc(NC(=S)NCc2ccccc2)cc1`?
CHO parental Ca: 14; GalR3 antagonist: -10; TAAR1 antag: 17; TAAR1 ag: 6; OX1R antag-1: 5; OX1R antag-2: -8

How did OC[C@@H]1CN(Cc2ccc(-c3ccccc3)cc2)C[C@H](n2cnc3c(Nc4ccccc4)ncnc32)O1 do in these assays?
GalR3 antagonist: -8; TAAR1 antag: 51*; TAAR1 ag: 11

How did CC(NC(=O)C(NS(=O)(=O)c1cccc2nsnc12)C(C)C)c1ccccc1 (stereo not drawn) do in these assays?
CHO parental Ca: -9; OX1R antag-1: 38; OX1R antag-2: -22

Results for CCOC(=O)c1ccccc1NC(=O)COC(=O)C1CCN(S(=O)(=O)c2ccccc2C(=O)OC)CC1 ?
CHO parental Ca: -14; GalR3 antagonist: -5; TAAR1 antag: 49*; TAAR1 ag: 11; OX1R antag-1: 16; OX1R antag-2: -20

How did O=[N+]([O-])c1cc([N+](=O)[O-])c2cc(-c3cccnc3)[nH]c2c1 do in these assays?
CHO parental Ca: 4; GalR3 antagonist: -4; TAAR1 antag: 49*; TAAR1 ag: 19; OX1R antag-1: 10; OX1R antag-2: -5

Results for C=CCC12C[C@@]3(O[C@H](c4ccc(C(F)(F)F)cc4)N=C3C[C@H](c3ccc(OC)cc3)[C@H]1C)N(Cc1ccc3c(c1)OCO3)C2=O ?
GalR3 antagonist: -9; TAAR1 antag: -58; TAAR1 ag: 7

What do the screens show for `C=CCOc1cccn2c(N(C)C(=O)c3ccncc3)c(CC)nc12`?
GalR3 antagonist: -6; TAAR1 antag: -3; TAAR1 ag: 2

What do the screens show for `CN(Cc1ccc(Cl)cc1Cl)C(=O)C1CC(=O)N(Cc2ccco2)C1` (stereo not drawn)?
GalR3 antagonist: 0; TAAR1 antag: -14; TAAR1 ag: 2

Results for COc1ccc(-c2cc(C(F)(F)F)nc(S(=O)(=O)CCCC(=O)Nc3cccnc3Cl)n2)cc1OC ?
GalR3 antagonist: 17*; TAAR1 antag: -11; TAAR1 ag: 0

What do the screens show for `COc1ccccc1N1CCN(C(=O)c2ccc3noc(-c4ccccc4)c3c2)CC1`?
GalR3 antagonist: -9; TAAR1 antag: 11; TAAR1 ag: 1

Results for COc1ccc(S(=O)(=O)N2CCCCC2)cc1NC(=O)CN(Cc1ccco1)Cc1ccco1 ?
CHO parental Ca: 11; GalR3 antagonist: -5; TAAR1 antag: 64*; TAAR1 ag: 17; OX1R antag-1: 10; OX1R antag-2: 26

Results for COc1ccc(Nc2nc(N)nc(CN3CCC(C)CC3)n2)cc1 ?
CHO parental Ca: -13; GalR3 antagonist: -4; TAAR1 antag: -27; TAAR1 ag: 0; OX1R antag-1: -7; OX1R antag-2: -11

What do the screens show for `N#CC1C(=O)c2ccccc2C1c1ccccc1` (stereo not drawn)?
GalR3 antagonist: -6; TAAR1 antag: 67*; TAAR1 ag: 10
